Reference: ChEMBL document CHEMBL1157040, “Anti-HSV-1 activity and mechanism of action of some new synthesized substituted pyrimidine, thiopyrimidine and thiazolopyrimidine derivatives” (2010)

Assays:
Type in all cases: functional
Settings in all cases: Human alphaherpesvirus 1, Vero
[1] = tested on: Human alphaherpesvirus 1; test: Antiviral activity against HSV1 infected in african green monkey Vero cells assessed as inhibition of plaque formation at 2 ug/mL after 1 hr relative to control
Method in brief: (§1)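 Plaque reduction in Vero cells (DMEM, 10% FBS, pH 7.2–7.4). Virus–compound mixture inoculated onto monolayer for 1 h adsorption. Overlay of DMEM with 2% agarose, incubated at 37 °C until plaques formed. Fixed with 10% formalin for 2 h and stained with crystal violet. % inhibition = (untreated count − treated count)/untreated count × 100.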

[2] = tested on: Human alphaherpesvirus 1; test: Antiviral activity against HSV1 infected in african green monkey Vero cells assessed as inhibition of plaque formation at 5 ug/mL after 1 hr relative to control; method in brief: as §1
[3] = tested on: Human alphaherpesvirus 1; test: Antiviral activity against HSV1 infected in african green monkey Vero cells assessed as reduction of plaque formation at 30 ug/mL treated 1 hr after infection measured after 1 hr by replication assay relative to control
Method in brief: (§2)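 Replication format. Vero cells seeded at 10⁵ cells/ml and grown 2 days at 37 °C. Infected with HSV-1 at 10⁴ PFU/well for 1 h at 37 °C, then unadsorbed virus washed off three times with supplement-free medium. Plaques formed, fixed, stained and counted. % reduction calculated against infected control wells.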

[4] = tested on: Human alphaherpesvirus 1; test: Antiviral activity against HSV1 infected in african green monkey Vero cells assessed as reduction of plaque formation at 40 ug/mL treated 1 hr after infection measured after 1 hr by replication assay relative to control; method in brief: as §2
[5] = tested on: Human alphaherpesvirus 1; test: Antiviral activity against HSV1 infected in african green monkey Vero cells assessed as reduction of plaque formation at 30 ug/mL pretreated 2 hrs before infection measured after 1 hr by adsorption assay relative to control
Method in brief: (§3)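 Adsorption format. Vero cells seeded at 10⁵ cells/ml and grown 2 days at 37 °C. Compound in supplement-free medium coincubated with cells for 2 h at 4 °C, then washed three times. HSV-1 at 10⁴ PFU/well added to pretreated cells for 1 h. Agarose–DMEM overlay, 37 °C until plaques, formalin fix and crystal violet stain. % plaque reduction calculated against untreated infected cells.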

[6] = tested on: Human alphaherpesvirus 1; test: Antiviral activity against HSV1 infected in african green monkey Vero cells assessed as reduction of plaque formation at 30 ug/mL pretreated 1 hr before infection measured after 1 hr by virucidal assay relative to control
Method in brief: (§4)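 Virucidal format. 10⁷ PFU HSV-1 in serum-free DMEM mixed with compound for 1 h. Mixture serially diluted 10-fold three times, and each dilution applied to Vero monolayers (10⁵ cells/ml, grown 2 days) for 1 h. DMEM overlay added, incubated at 37 °C, fixed and stained. % plaque reduction calculated against virus not pretreated with compound.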

[7] = tested on: Human alphaherpesvirus 1; test: Antiviral activity against HSV1 infected in african green monkey Vero cells assessed as reduction of plaque formation at 40 ug/mL pretreated 2 hrs before infection measured after 1 hr by adsorption assay relative to control; method in brief: as §3
[8] = tested on: Human alphaherpesvirus 1; test: Antiviral activity against HSV1 infected in african green monkey Vero cells assessed as reduction of plaque formation at 20 ug/mL treated 1 hr after infection measured after 1 hr by replication assay relative to control; method in brief: as §2
[9] = tested on: Human alphaherpesvirus 1; test: Antiviral activity against HSV1 infected in african green monkey Vero cells assessed as reduction of plaque formation at 20 ug/mL pretreated 1 hr before infection measured after 1 hr by virucidal assay relative to control; method in brief: as §4
[10] = tested on: Human alphaherpesvirus 1; test: Antiviral activity against HSV1 infected in african green monkey Vero cells assessed as reduction of plaque formation at 20 ug/mL pretreated 2 hrs before infection measured after 1 hr by adsorption assay relative to control; method in brief: as §3

| Compound | inhibition at 2 µg/mL [1] [%] | inhibition at 5 µg/mL [2] [%] | further results |
| --- | --- | --- | --- |
| COc1ccc(C2C(=O)C(c3ccc4c(c3)CCCC4)N=C3SCC(=O)N32)cc1OC (stereo not given) | 0 | 0 |  |
| COc1ccc(C2NC(SC(C(C)=O)C(C)=O)=NC(c3ccc4c(c3)CCCC4)C2=O)cc1OC (stereo not given) | 90 | 95 | inhibition at 30 µg/mL [3]: 0%; inhibition at 40 µg/mL [4]: 0%; inhibition at 30 µg/mL [5]: 0%; inhibition at 30 µg/mL [6]: 28%; inhibition at 40 µg/mL [7]: 0% |
| COc1ccc(C2OC2C(=O)c2ccc3c(c2)CCCC3)cc1OC (stereo not given) | 24 | 57 |  |
| Cc1ccc(C2C(O)C(c3ccc4c(c3)CCCC4)=NN2c2ccccc2)cc1 (stereo not given) | 76 | 76 |  |
| COc1ccc(C2C(=O)C(c3ccc4c(c3)CCCC4)N=C3SC(C(C)=O)=C(C)N32)cc1OC (stereo not given) | 0 | 14 |  |
| COc1ccc(C2C(=O)C(c3ccc4c(c3)CCCC4)N=C3SC(C)C(=O)N32)cc1OC (stereo not given) | 90 | 100 | inhibition at 20 µg/mL [8]: 60%; inhibition at 30 µg/mL [3]: 80%; inhibition at 30 µg/mL [5]: 0%; inhibition at 30 µg/mL [6]: 95%; inhibition at 20 µg/mL [9]: 92%; inhibition at 20 µg/mL [10]: 0% |
| COc1ccc(C2C(=O)C(c3ccc4c(c3)CCCC4)N=c3s/c(=C/c4ccc(Cl)cc4)c(=O)n32)cc1OC (stereo not given) | 0 | 0 |  |
| Cc1ccc(C2OC2C(=O)c2ccc3c(c2)CCCC3)cc1 (stereo not given) | 0 | 0 |  |
| O=C(c1ccc2c(c1)CCCC2)C1OC1c1ccc(Br)cc1 (stereo not given) | 30 | 18 |  |
| Cc1ccc(-c2cc(-c3ccc4c(c3)CCCC4)nn2-c2ccccc2)cc1 | 3 | 26 |  |
| Cc1ccc(C2NC(=S)NC(c3ccc4c(c3)CCCC4)C2=O)cc1 (stereo not given) | 0 | 66 |  |
| COc1ccc(C2NC(=S)NC(c3ccc4c(c3)CCCC4)C2=O)cc1OC (stereo not given) | 27 | 54 |  |
| O=C(c1ccc2c(c1)CCCC2)C1OC(c2ccc(Br)cc2)C(C(=O)c2ccc3c(c2)CCCC3)OC1c1ccc(Br)cc1 (stereo not given) | 0 | 0 |  |
| COc1ccc(C2C(=O)C(c3ccc4c(c3)CCCC4)N=C3SCCC(=O)N32)cc1OC (stereo not given) | 3 | 30 |  |
| COc1ccc(C2NC(=O)NC(c3ccc4c(c3)CCCC4)C2=O)cc1OC (stereo not given) | 33 | 21 |  |
| Cc1ccc(C2NC(=N)NC(c3ccc4c(c3)CCCC4)C2=O)cc1 (stereo not given) | 4 | 0 |  |
| CCOC(=O)SC1=NC(c2ccc3c(c2)CCCC3)C(=O)C(c2ccc(OC)c(OC)c2)N1 (stereo not given) | 61 | 19 |  |
